Bioassay records (PubChem BioAssay)
Sampled rows, rich in hits. Any-hit rate of the full collection: about 2.3%.
TRPC4 potent: allosteric potentiators of mouse TRPC4 channel. B-score at 10 µM. Q9QUQ5. hit rate 0.42% among 310,000. HEK293 TRPC4beta/mu-opioid, DAMGO EC20, Fluo-4 Ca2+ flux; active compounds read high;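 active = B-score of calcium response area above 5 SD of library B-scores, with initial fluorescence ratio within 5 SD of library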;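 note: B-score of integrated fluorescence ratio over time as area under calcium response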
TRPC4 act: activators of mouse TRPC4 channel; HEK293 TRPC4beta/mu-opioid, Fluo4 calcium fluorescence; active compounds read high; B-score at 10 µM; hit rate 0.49% among 310,000; AID 2237;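 active = B-score above 5 SD of library B-scores, and initial fluorescence ratio not above library mean plus 5 SD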;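 note: positive B-score marks a calcium rise read as TRPC4 activation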
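Assay system: HEK293 stable line with TRPC4beta plus mu-opioid receptor; schedule: 45 min room-temperature Fluo4 loading, 110 s read; technique: kinetic Fluo4 calcium fluorescence; evaluation: integrated baseline-normalised fluorescence ratio, converted to per-well B score; controls: buffer (low) and maximal DAMGO (high)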
TRPC6 activator: mouse TRPC6 channel activation | HEK293-TRPC6 membrane potential dye fluorescence; active compounds read high | hit rate 0.13% among 310,000 | Q61143 | AID 2550 | B-score at 10 µM;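 active = B-score of the integrated fluorescence ratio above library mean plus 3 SD, and starting fluorescence ratio within library mean plus 5 SD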;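 note: higher score means more depolarization so channel activation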
Target sequence (Q61143 whole entry, looked up): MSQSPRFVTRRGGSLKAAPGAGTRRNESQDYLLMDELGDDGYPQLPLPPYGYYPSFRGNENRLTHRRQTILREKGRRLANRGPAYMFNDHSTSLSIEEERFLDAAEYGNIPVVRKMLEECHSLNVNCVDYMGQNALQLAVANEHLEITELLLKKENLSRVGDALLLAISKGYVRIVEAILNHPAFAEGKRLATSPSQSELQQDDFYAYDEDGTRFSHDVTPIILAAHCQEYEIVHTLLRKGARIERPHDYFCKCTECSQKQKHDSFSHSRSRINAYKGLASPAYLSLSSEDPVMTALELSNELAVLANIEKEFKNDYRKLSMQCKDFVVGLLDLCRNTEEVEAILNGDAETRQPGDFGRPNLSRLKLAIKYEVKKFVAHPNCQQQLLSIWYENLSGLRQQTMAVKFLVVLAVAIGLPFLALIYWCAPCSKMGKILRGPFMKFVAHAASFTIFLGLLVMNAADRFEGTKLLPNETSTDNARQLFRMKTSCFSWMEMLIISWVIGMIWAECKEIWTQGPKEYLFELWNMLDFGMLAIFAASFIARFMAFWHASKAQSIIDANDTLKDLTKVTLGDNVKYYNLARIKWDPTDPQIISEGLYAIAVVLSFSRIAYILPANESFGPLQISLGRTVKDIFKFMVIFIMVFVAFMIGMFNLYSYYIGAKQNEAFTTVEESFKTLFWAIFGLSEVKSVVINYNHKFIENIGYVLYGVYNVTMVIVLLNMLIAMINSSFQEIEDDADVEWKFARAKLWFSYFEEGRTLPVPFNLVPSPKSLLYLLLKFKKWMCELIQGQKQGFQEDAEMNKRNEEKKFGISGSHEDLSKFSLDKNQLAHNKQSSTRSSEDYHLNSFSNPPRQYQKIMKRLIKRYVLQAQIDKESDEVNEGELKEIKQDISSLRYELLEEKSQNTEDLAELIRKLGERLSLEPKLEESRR
TRPC4 block: TRPC4 (mouse) channel inhibition | Q9QUQ5 | HEK293 TRPC4beta/mu-opioid, DAMGO-evoked Fluo4 calcium flux; active compounds read low | B-score at 10 µM | hit rate 0.39% among 300,000 | AID 2247;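 active = B-score over 3 SD under the library average, no early fluorescence shift, positive overall ratio signal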
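System: stable TRPC4beta/mu-opioid receptor HEK293 cells; Dosing: single-point compound dosing; Measured by: Fluo4 Ca2+ flux fluorescence; Read-out basis: per-well B score of integrated baseline-normalized Fluo4 ratio.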
TRPC6 inhibitor: inhibitors of mouse TRPC6 channel; HEK293-TRPC6, membrane potential dye, ACh-evoked depolarization; active compounds read low; hit rate 1.1% among 310,000; AID 2553; B-score at 10 µM;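 active = B-score under library mean minus 3 SD, initial fluorescence not abnormally high, positive integrated signal ratio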;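 note: B-score derived from integrated fluorescence ratio over the kinetic read; more negative B-score means stronger inhibition of depolarization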
TRPC4 spec 2: mouse TRPC4 off-target activity of TRPC6 inhibitors, second screen. shares compounds with TRPC6 inhibitor. inhibition, % at 10 µM. HEK293 TRPC4/MOR, membrane potential dye fluorescence; channel activated by saturating DAMGO dose. hit rate 42% among 920;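 active = compounds whose fluorescence signal differed from control wells by over 3 SD, either direction, in both duplicate plates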
TRPC4 spec: selectivity of TRPC6 inhibitors: effect on mouse TRPC4; AID 2777; hit rate 61% among 920; HEK293 TRPC4/mu-opioid, membrane potential fluorescence; shares compounds with TRPC6 inhibitor; activity change, negative = inhibition, % at 10 µM;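 active = rise or fall in signal beyond 3 SD of buffer-only wells in both replicate plates, either sign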;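 note: integrated kinetic ratio of fluorescence range over baseline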
HEK293 MPD ctr 2-1: second counter-screen for TRPC6 inhibitors: parental HEK293 cells | signal change vs control, % at 10 µM | shares compounds with TRPC6 inhibitor | parental HEK293 membrane potential dye fluorescence; maximal acetylcholine challenge after compound addition | hit rate 31% among 920 | AID 2779;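 active = membrane potential signal moving either way by over 3 SD of the maximum-effect control, in both duplicate plates, meaning non-specific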
HEK293 MPD ctr-1: counter-screen for TRPC6 inhibitors: effect in parental HEK293 cells; AID 2780; parental HEK293 membrane potential dye fluorescence; hit rate 60% among 920; membrane potential signal change, % at 10 µM; shares compounds with TRPC6 inhibitor;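 active = membrane potential signal shifting up or down by more than 3 SD of buffer-only wells, on both duplicate plates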
HEK293 MPD ctr-2: counter-screen for TRPC6 modulators: effect in parental HEK293 cells. shares compounds with TRPC6 inhibitor. hit rate 51% among 2,400. membrane potential signal change, % at 10 µM. membrane potential dye fluorescence;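 active = membrane potential signal moves up or down beyond 5 SD from buffer-only wells, on both duplicate plates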
HEK293 MPD ctr 2-2: second check of TRPC6 modulator effects in parental HEK293 cells | inhibition, % at 10 µM | hit rate 14% among 2,400 | shares compounds with TRPC6 inhibitor | membrane potential dye fluorescence; after compound, maximal acetylcholine stimulation;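 active = membrane potential signal drops by more than 5 SD from the mean control signal, in both duplicate plates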;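 note: plate controls were acetylcholine ECmax control wells for no effect and buffer only wells for full effect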
TRPC4/MOR mod: selectivity of TRPC6 modulators against mouse TRPC4. shares compounds with TRPC6 inhibitor. HEK293 TRPC4/mu-opioid, membrane potential fluorescence. percent change from control (negative = decrease, positive = increase), % at 10 µM. hit rate 69% among 2,400;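 active = membrane potential signal moved up or down beyond 5 SD of buffer control wells, in both duplicate plates, actives on both sides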;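 note: plate controls were assay buffer wells for no effect and DAMGO maximal-effect wells for full effect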
TRPC4 ctr inh 2: second selectivity test of TRPC6 modulators against mouse TRPC4 | AID 488928 | HEK293 TRPC4/mu-opioid, membrane potential dye fluorescence; stimulated with maximal-effect DAMGO | shares compounds with TRPC6 inhibitor | hit rate 55% among 2,400 | inhibition, % at 10 µM;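 active = drop in membrane potential signal beyond 5 SD of the control wells in both duplicate plates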;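 note: TRPC4 counter screen for TRPC6 hits run under conditions tuned for TRPC6 not TRPC4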
TRPC6 inh conf: confirmation of mouse TRPC6 inhibitors | shares compounds with TRPC6 inhibitor | HEK293-TRPC6, membrane potential dye, ACh-evoked depolarization | inhibition, % at 10 µM | hit rate 43% among 3,300 | AID 488960;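 active = fluorescence ratio falls more than 5 SD below the full-stimulation control mean, in both duplicate runs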;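 note: integrated fluorescence ratio of peak minus minimum over baseline after agonist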
TRPC6 act conf: mouse TRPC6 activator confirmation | shares compounds with TRPC6 inhibitor | HEK293-TRPC6 membrane potential dye fluorescence, FDSS | activation, % at 10 µM | hit rate 11% among 2,800 | AID 488961;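 active = ratio signal rise beyond 5 SD above unstimulated control wells' mean, seen in both duplicate runs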;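 note: plate controls were buffer EC0 wells for no effect and acetylcholine ECmax response for full effect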
* marks the source's active call; other numbers are inactive results.

Screening COc1ccc(-c2csc3nc(C)nc(N4CCC(C)CC4)c23)cc1OC returned TRPC4 potent 23*, TRPC4 act inactive, TRPC6 activator inactive, TRPC4 block inactive, TRPC6 inhibitor -6.6*, TRPC4 spec 2 inactive, TRPC4 spec 3.6%*, HEK293 MPD ctr 2-1 inactive, HEK293 MPD ctr-1 2.4%* and TRPC6 inh conf 59%*.
COCCCNC(=S)N(Cc1cccnc1)Cc1ccc(OC)c(OC)c1 was read as TRPC4 potent inactive, TRPC4 act inactive, TRPC6 activator inactive, TRPC4 block inactive and TRPC6 inhibitor inactive.
COc1ccccc1Nc1nc(N)nc(CSC(=S)N2CCCCC2C)n1 (stereo unspecified) was read as TRPC4 potent inactive, TRPC4 act inactive, TRPC6 activator inactive, TRPC4 block inactive, TRPC6 inhibitor -7.8*, TRPC4 spec 2 inactive, TRPC4 spec inactive, HEK293 MPD ctr 2-1 inactive, HEK293 MPD ctr-1 inactive, TRPC6 inh conf inactive and TRPC6 act conf inactive.
`CCc1nc2ccccc2c(C(=O)Nc2ccc(C)cc2)c1C` gave TRPC4 potent inactive, TRPC4 act inactive, TRPC6 activator inactive, TRPC4 block inactive and TRPC6 inhibitor inactive.
For N#C/C(=C\c1ccc(N2CCOCC2)o1)C(=O)NC1CCCCC1 the results were TRPC4 potent inactive, TRPC4 act inactive, TRPC6 activator inactive, TRPC4 block inactive and TRPC6 inhibitor inactive.
For N#CC(C#N)=C1c2cc(S(=O)(=O)NCCO)ccc2-c2ccc(S(=O)(=O)NCCO)cc21 the results were TRPC4 potent inactive, TRPC4 act inactive, TRPC6 activator inactive, TRPC4 block inactive, TRPC6 inhibitor -5.2*, HEK293 MPD ctr-2 -138%*, HEK293 MPD ctr 2-2 inactive, TRPC4/MOR mod -30%*, TRPC4 ctr inh 2 inactive, TRPC6 inh conf inactive and TRPC6 act conf inactive.
COCCCN(CC(=O)NCc1ccccc1)S(=O)(=O)c1ccc(C)cc1 was read as TRPC4 potent inactive, TRPC4 act inactive, TRPC6 activator inactive, TRPC4 block inactive, TRPC6 inhibitor -6.3*, HEK293 MPD ctr-2 inactive, HEK293 MPD ctr 2-2 inactive, TRPC4/MOR mod inactive, TRPC4 ctr inh 2 inactive, TRPC6 inh conf inactive and TRPC6 act conf inactive.
Screening Cc1ccc(-c2nc3ncccn3c2Nc2ccccc2C)o1 returned TRPC4 potent inactive, TRPC4 act inactive, TRPC6 activator inactive, TRPC4 block inactive, TRPC6 inhibitor -5.8*, HEK293 MPD ctr-2 -115%*, HEK293 MPD ctr 2-2 inactive, TRPC4/MOR mod -18%*, TRPC4 ctr inh 2 68%*, TRPC6 inh conf inactive and TRPC6 act conf inactive.
For OCC[C@H]1C[C@@H](O)[C@H](O)[C@@]2(CCCCO2)O1 the results were TRPC4 potent inactive, TRPC4 act inactive, TRPC6 activator inactive, TRPC4 block inactive, TRPC6 inhibitor -7.4*, TRPC4 spec 2 inactive, TRPC4 spec inactive, HEK293 MPD ctr 2-1 inactive, HEK293 MPD ctr-1 inactive, TRPC6 inh conf inactive and TRPC6 act conf inactive.
CCC(C)N(CCNC(=O)CC1Oc2ccc(C)cc2NC1=O)C1CCCCC1 (stereo unspecified) was read as TRPC4 potent inactive, TRPC4 act inactive, TRPC6 activator inactive, TRPC4 block inactive, TRPC6 inhibitor -8.4*, TRPC4 spec 2 inactive, TRPC4 spec 17%*, HEK293 MPD ctr 2-1 inactive, HEK293 MPD ctr-1 13%* and TRPC6 inh conf 53%*.
`COc1cccc(-c2nc(NCC3CCCO3)c3ccccc3n2)c1O` (stereo unspecified) gave TRPC4 potent inactive, TRPC4 act inactive, TRPC6 activator inactive, TRPC4 block inactive and TRPC6 inhibitor inactive.
For O=C(CC(c1ccccc1)c1ccccc1O)N1CCCCC1 (stereo unspecified) the results were TRPC4 potent inactive, TRPC4 act inactive, TRPC6 activator inactive, TRPC4 block inactive, TRPC6 inhibitor -6.3*, HEK293 MPD ctr-2 inactive, HEK293 MPD ctr 2-2 inactive, TRPC4/MOR mod inactive, TRPC4 ctr inh 2 inactive and TRPC6 inh conf inactive.
For O=C(Cc1ccc(F)cc1)NCc1cccnc1 the results were TRPC4 potent inactive, TRPC4 act inactive, TRPC6 activator inactive, TRPC4 block inactive and TRPC6 inhibitor inactive.
`CN(C)CCCNC(=O)N1c2ccccc2C=Cc2ccccc21` gave TRPC4 potent inactive, TRPC4 act inactive, TRPC6 activator inactive, TRPC4 block inactive, TRPC6 inhibitor -5.3*, HEK293 MPD ctr-2 inactive, HEK293 MPD ctr 2-2 inactive, TRPC4/MOR mod inactive, TRPC4 ctr inh 2 inactive, TRPC6 inh conf 66%* and TRPC6 act conf inactive.
For O=C(c1ccc2c(=O)n3c(nc2c1)CCCCC3)N1CCc2ccccc21 the results were TRPC4 potent inactive, TRPC4 act inactive, TRPC6 activator inactive, TRPC4 block inactive and TRPC6 inhibitor inactive.
